# Measured values as given in ChEMBL document CHEMBL4765233, “From Lead to Drug Candidate: Optimization of 3-(Phenylethynyl)-1H-pyrazolo[3,4-d]pyrimidin-4-amine Derivatives as Agents for the Treatment of Triple Negative Breast Cancer” (J Med Chem, 2016).
# pIC50: −log10 of the molar value. The source made the active and inactive calls. The rule behind the calls is not given here.
# Assays:
# [1] = biological target: Mitogen-activated protein kinase 1 (Homo sapiens, UniProt P28482); assay: Inhibition of human full length recombinant ERK2 using myelin basic protein as substrate incubated for 40 mins in presence of [gamma33P-ATP] by radiometric scintillation counting analysis
# Danio rerio [2] = species on record: Danio rerio; assay: Antiangiogenesis activity in EGFP-labelled zebrafish embryo assessed as reduction in formation of intersegmental vessels at 1.25 to 5 uM incubated for overnight by fluorescence microscopic analysis; assay type: functional, organism-based; details: dose 1.25-5 µM
# Summary of the method: (§1)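 Transgenic FLK:EGFP zebrafish kept at 28 °C, pH 7.2−7.4, 14 h light/10 h dark. Embryos at 30 hpf incubated overnight with compound at 1.25, 2.5 or 5 μM beside a blank control. Fish anaesthetized, then vessels imaged by fluorescence microscopy.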
# MDA-MB-231 [3] = assay: Induction of apoptosis in human MDA-MB-231 cells assessed as live cells at 0.01 uM incubated for 24 hrs by annexin V-FITC and propidium iodide staining based flow cytometry analysis (reference value: 96.95 %); assay type: functional
# MDA-MB-231 [4] = assay: Inhibition of Fra1 expression in human MDA-MB-231 cells at >0.03 uM incubated for 20 hrs by Western blot analysis; assay type: functional, cell-based; details: dose microM >0.03, time 20.0 hrs
# Summary of the method: (§2)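 MDA-MB-231 cells treated with a series of concentrations for 20 h at 37 °C. Cells washed with ice-cold saline and lysed in RIPA buffer with protease cocktail. Lysates cleared at 12000 rpm for 10 min at 4 °C and protein quantified by Bradford. Equal protein separated by SDS-PAGE, transferred to PVDF and probed with antibodies.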
# MDA-MB-231 [5] = assay: Induction of apoptosis in human MDA-MB-231 cells assessed as necrotic cells at 0.1 uM incubated for 24 hrs by annexin V-FITC and propidium iodide staining based flow cytometry analysis (reference value: 0.2 %); assay type: functional
# MDA-MB-231 [6] = assay: Induction of apoptosis in human MDA-MB-231 cells assessed as late apoptotic cells at 0.03 uM incubated for 24 hrs by annexin V-FITC and propidium iodide staining based flow cytometry analysis (reference value: 0.85 %); assay type: functional
# [7] = biological target: Proto-oncogene tyrosine-protein kinase Src (Homo sapiens) (UniProt P12931); assay: Inhibition of Src in human MDA-MB-231 cells assessed as inhibition of STAT3 phosphorylation at 0.1 to 0.3 uM incubated for 20 hrs by Western blot analysis; assay type: cell-based; details: dose 0.1-0.3 µM; summary of the method: as §2
# MDA-MB-415 = assay: Antiproliferative activity against human MDA-MB-415 cells assessed as reduction in cell viability incubated for 72 hrs by MTT assay; assay type: functional, cell-based; details: MDA-MB-415, 72 h
# Summary of the method: (§3)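 MTT viability assay. ATCC cell lines were grown in designated medium with 10% FBS at 37 °C, 5% CO2. Cells seeded at 1500−30000 per well and incubated 24 h, then exposed to compound (0−10 μg/mL) for 72 h. MTT added for 2−4 h. Formazan dissolved in DMSO (adherent) or acidified SDS overnight (suspension), absorbance read at 570 nm. Triplicates; IC50 calculated.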
# MDA-MB-231 [8] = assay: Inhibition of Fra1 phosphorylation in human MDA-MB-231 cells at >0.03 uM incubated for 20 hrs by Western blot analysis; assay type: functional, cell-based; details: dose microM >0.03, time 20.0 hrs; summary of the method: as §2
# MDA-MB-231 [9] = assay: Induction of apoptosis in human MDA-MB-231 cells assessed as necrotic cells at 0.01 uM incubated for 24 hrs by annexin V-FITC and propidium iodide staining based flow cytometry analysis (reference value: 0.2 %); assay type: functional
# [10] = Metabolic stability in rat liver microsomes assessed as parent compound remaining at 1 uM measured after 60 mins in presence of NADPH by HPLC-MS/MS analysis; assay type: ADME, Microsome; details: read-out: Stabilty
# Summary of the method: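 Compound at 1 μM incubated with 0.5 mg/mL liver microsomes and 1 mM NADPH. Samples taken at 0, 10, 15, 30, 45 and 60 min and quenched with acetonitrile. After centrifugation, supernatant analysed by HPLC-MS/MS, with percent parent remaining relative to the 0 min area.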
# [11] = Cmax in Sprague-Dawley rat at 10 mg/kg, po administered via gavage by LC-MS analysis; assay type: ADME, organism-based; parameters: route oral, dose 10 mg/kg; details: in vivo
# [12] = Inhibition of human recombinant EGFR T790M/L858R mutant (696 to end residues) using GGMEDIYFEFMGGKKK as substrate incubated for 40 mins in presence of [gamma33P-ATP] by radiometric scintillation counting analysis
# Summary of the method: (§4)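 Radiometric kinase assay run as an external profiling service, with ATP at the Km of each kinase. IC50 values are means of two independent experiments.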
# HCC1937 = assay: Antiproliferative activity against human HCC1937 cells assessed as reduction in cell viability incubated for 72 hrs by MTT assay; assay type: functional, cell-based; details: HCC1937, 72 h; summary of the method: as §3
# Danio rerio [13] = species on record: Danio rerio; assay: Antiangiogenesis activity in EGFP-labelled zebrafish embryo assessed as reduction in formation of major cranial vessel at 1.25 to 5 uM incubated for overnight by fluorescence microscopic analysis; assay type: functional, organism-based; details: dose 1.25-5 µM; summary of the method: as §1
# [14] = biological target: High affinity nerve growth factor receptor (Homo sapiens, UniProt P04629); assay: Inhibition of human recombinant TRKA (440 to end residues) using KKKSPGEYVNIEFG as substrate incubated for 40 mins in presence of [gamma33P-ATP] by radiometric scintillation counting analysis; summary of the method: as §4
# MDA-MB-435 = assay: Antiproliferative activity against human MDA-MB-435 cells assessed as reduction in cell viability incubated for 72 hrs by MTT assay; assay type: functional, cell-based; details: MDA-MB-435, 72 h; summary of the method: as §3
# [15] = biological target: Platelet-derived growth factor receptor beta (Homo sapiens, UniProt P09619); assay: Inhibition of human recombinant PDGFRbeta (557 to end residues) using poly(Glu, Tyr)4:1 as substrate incubated for 40 mins in presence of [gamma33P-ATP] by radiometric scintillation counting analysis
# PLC-PRF-5 = assay: Antiproliferative activity against human PLC-PRF-5 cells assessed as reduction in cell viability incubated for 72 hrs by MTT assay; assay type: functional, cell-based; details: PLC-PRF-5, 72 h; summary of the method: as §3
# A-375 = assay: Antiproliferative activity against human A-375 cells assessed as reduction in cell viability incubated for 72 hrs by MTT assay; assay type: functional, cell-based; details: A-375, 72 h; summary of the method: as §3
# MDA-MB-231 [16] = assay: Induction of apoptosis in human MDA-MB-231 cells incubated for 24 hrs by annexin V-FITC and propidium iodide staining based flow cytometry analysis; assay type: functional, cell-based; details: dose 0.01-0.1 µM
# Summary of the method: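 MDA-MB-231 cells (2 × 10^5) plated in six-well plates, treated with vehicle or compound at various concentrations for 24 h at 37 °C. Harvested, washed with ice-cold PBS, stained with Annexin V-FITC/PI and analysed by flow cytometry.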
# HT-29 = assay: Antiproliferative activity against human HT-29 cells assessed as reduction in cell viability incubated for 72 hrs by MTT assay; assay type: functional, cell-based; details: HT-29, 72 h; summary of the method: as §3
# Mus musculus = assay: In vivo inhibition of ERK in SCID mouse xenografted with human MDA-MB-231 cells assessed as reduction in phosphorylation of ERK in tumor tissue at 40 mg/kg, po QD for 21 days by immunohistochemical analysis; assay type: functional, organism-based; details: dose 40.0 mg/kg/day, time 21.0 day
# Summary of the method: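 Tumors taken from xenografted SCID mice dosed orally at 40 mg/kg/q.d. or given control; mice euthanized at set times. Tumors formalin-fixed and paraffin-embedded, stained by immunohistochemistry for phospho-proteins, and imaged by light microscopy.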
# [17] = Half-life in Sprague-Dawley rat at 10 mg/kg, po administered via gavage by LC-MS analysis; assay type: ADME, organism-based; details: in vivo
# Chain of High affinity nerve growth factor receptor (P04629 whole entry): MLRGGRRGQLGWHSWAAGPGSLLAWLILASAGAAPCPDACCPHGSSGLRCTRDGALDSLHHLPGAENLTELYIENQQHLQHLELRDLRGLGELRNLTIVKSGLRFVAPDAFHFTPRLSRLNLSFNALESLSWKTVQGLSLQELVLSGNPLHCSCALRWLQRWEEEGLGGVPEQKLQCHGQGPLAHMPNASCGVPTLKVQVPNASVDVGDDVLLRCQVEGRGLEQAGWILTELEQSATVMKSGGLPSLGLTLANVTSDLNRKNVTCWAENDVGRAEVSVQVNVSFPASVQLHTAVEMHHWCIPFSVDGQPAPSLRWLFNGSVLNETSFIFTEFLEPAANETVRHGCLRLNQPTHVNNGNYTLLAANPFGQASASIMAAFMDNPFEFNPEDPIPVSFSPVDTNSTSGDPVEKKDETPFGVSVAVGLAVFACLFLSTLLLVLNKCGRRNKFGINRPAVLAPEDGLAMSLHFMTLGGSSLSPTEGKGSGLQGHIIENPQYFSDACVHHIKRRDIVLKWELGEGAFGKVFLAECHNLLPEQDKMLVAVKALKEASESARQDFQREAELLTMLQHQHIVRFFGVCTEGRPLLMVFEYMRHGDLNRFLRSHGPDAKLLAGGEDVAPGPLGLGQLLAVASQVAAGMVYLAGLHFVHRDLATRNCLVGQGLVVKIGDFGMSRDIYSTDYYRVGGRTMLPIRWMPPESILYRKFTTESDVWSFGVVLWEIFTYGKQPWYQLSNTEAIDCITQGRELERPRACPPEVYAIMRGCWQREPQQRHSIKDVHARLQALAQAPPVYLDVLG
# Chain of Platelet-derived growth factor receptor beta (P09619 whole entry): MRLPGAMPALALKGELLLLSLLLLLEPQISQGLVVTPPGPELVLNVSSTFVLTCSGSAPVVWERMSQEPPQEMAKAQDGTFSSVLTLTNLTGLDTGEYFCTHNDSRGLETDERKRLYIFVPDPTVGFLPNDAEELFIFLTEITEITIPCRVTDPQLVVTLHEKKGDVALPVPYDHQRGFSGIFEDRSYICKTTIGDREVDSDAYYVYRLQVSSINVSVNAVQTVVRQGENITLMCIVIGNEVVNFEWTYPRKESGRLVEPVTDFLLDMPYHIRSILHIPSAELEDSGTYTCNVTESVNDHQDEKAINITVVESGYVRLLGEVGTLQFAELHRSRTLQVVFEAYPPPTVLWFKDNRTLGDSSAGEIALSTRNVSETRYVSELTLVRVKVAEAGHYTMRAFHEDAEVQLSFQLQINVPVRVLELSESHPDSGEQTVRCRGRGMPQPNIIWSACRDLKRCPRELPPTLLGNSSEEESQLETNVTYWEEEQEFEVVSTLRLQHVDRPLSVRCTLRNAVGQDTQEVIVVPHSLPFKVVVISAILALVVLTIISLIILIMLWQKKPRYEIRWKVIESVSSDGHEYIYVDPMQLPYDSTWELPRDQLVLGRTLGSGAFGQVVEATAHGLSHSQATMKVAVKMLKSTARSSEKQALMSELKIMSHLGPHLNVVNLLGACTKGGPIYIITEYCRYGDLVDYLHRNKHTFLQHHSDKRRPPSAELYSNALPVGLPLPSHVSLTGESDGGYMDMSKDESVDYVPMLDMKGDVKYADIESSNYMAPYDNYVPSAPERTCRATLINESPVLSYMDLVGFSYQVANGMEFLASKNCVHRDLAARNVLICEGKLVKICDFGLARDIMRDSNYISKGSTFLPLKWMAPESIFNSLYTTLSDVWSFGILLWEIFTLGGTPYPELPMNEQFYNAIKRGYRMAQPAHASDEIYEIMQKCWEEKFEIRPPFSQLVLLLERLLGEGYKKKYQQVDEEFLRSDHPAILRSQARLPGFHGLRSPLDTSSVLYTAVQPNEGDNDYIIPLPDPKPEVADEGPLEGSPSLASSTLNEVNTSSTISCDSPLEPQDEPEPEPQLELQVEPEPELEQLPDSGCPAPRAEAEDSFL
# Chain of Proto-oncogene tyrosine-protein kinase Src (Homo sapiens) (P12931 2-536 limits assumed): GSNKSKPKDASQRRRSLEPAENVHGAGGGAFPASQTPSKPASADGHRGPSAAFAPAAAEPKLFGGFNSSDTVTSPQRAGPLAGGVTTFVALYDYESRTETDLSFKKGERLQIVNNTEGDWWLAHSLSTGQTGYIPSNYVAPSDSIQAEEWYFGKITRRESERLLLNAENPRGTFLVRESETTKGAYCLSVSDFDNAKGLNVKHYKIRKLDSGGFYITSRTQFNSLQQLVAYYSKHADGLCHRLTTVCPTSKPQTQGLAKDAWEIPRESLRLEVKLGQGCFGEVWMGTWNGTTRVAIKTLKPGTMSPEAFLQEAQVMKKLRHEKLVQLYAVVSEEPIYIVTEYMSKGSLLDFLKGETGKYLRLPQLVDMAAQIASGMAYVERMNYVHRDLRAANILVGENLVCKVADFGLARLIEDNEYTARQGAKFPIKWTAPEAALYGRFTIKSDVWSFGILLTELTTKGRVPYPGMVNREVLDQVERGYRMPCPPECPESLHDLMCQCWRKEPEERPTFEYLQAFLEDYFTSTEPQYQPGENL
# Chain of Mitogen-activated protein kinase 1 (P28482 whole entry): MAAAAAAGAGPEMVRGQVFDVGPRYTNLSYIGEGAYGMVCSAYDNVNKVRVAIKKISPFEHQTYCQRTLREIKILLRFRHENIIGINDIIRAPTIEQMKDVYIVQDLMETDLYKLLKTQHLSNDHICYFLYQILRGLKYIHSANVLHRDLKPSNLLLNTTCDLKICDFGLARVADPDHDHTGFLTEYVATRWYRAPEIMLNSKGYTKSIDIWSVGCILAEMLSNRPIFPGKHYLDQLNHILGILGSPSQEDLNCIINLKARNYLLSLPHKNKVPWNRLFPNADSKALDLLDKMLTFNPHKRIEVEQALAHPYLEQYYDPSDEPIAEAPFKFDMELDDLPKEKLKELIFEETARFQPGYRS
structure (smiles),measurement,setting,value
Cc1ccc(NC(=O)c2ccc(C)c(C(F)(F)F)c2)cc1C#Cc1nn([C@H]2CC[C@H](O)CC2)c2ncnc(N)c12,pIC50,[1],< 5.00
same,Activity,Danio rerio [2],Active
same,Activity,MDA-MB-231 [3],91.3%
same,inhibition,MDA-MB-231 [4],Active
same,Activity,MDA-MB-231 [5],1.23%
same,Activity,MDA-MB-231 [6],11.2%
same,inhibition,[7],Active
same,pIC50,MDA-MB-415,5.00
same,inhibition,MDA-MB-231 [8],Active
same,Activity,MDA-MB-231 [9],0.42%
same,"remaining at 1 h, 1 µM",[10],> 90%
same,Cmax,[11],143 ng/mL
same,pIC50,[12],8.10
same,pIC50,HCC1937,6.34
same,Activity,Danio rerio [13],inactive
same,pIC50,[14],< 5.00
same,pIC50,MDA-MB-435,8.10
same,pIC50,[15],< 5.00
same,pIC50,PLC-PRF-5,5.00
same,pIC50,A-375,7.51
same,Activity,MDA-MB-231 [16],Dose-dependent effect
same,pIC50,HT-29,6.64
same,inhibition,Mus musculus,Active
same,half-life,[17],18.9 h
